Compound activity deposited in PubChem by The Scripps Research Institute Molecular Screening Center.
TAAR1 agonist = agonists of human TAAR1; CHO RD-HGA16 TAAR1, Fluo-8 calcium fluorescence; vehicle wells 0%, saturating PEA agonist 100%; Q96RJ0; AID 624467; 360,000 tested, 0.99% active; activation, % at 3 µM;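 active means activation above the mean activation of all test compounds in the run plus 3 SD, cut at about 38% in these data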
Target sequence (Q96RJ0 whole entry, looked up): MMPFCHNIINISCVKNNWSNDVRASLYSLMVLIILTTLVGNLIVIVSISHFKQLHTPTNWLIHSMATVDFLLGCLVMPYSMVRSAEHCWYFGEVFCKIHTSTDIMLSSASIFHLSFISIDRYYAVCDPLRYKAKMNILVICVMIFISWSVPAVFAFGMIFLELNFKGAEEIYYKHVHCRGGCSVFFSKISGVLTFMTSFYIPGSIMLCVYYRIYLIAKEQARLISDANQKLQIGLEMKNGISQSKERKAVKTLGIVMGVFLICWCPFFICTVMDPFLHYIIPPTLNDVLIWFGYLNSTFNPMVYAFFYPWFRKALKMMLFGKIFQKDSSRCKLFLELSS
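System: CHO-derived RD-HGA16 cells with stable Gα16 and human TAAR1 / Times: 17-24 h plating, Fluo-8 75 min 37 °C, 30 min RT / Technique: calcium-sensitive Fluo-8 signal, excitation 470-495, emission 515-575 nm / Measure: % activation relative to PEA EC100 response / Benchmarks: DMSO and PEA EC100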
TAAR1 antag = human TAAR1 antagonism. Q96RJ0. CHO RD-HGA16 TAAR1, Fluo-8 calcium fluorescence, antagonist. inhibition, % at 3 µM. 360,000 tested, 1.5% active. AID 624466;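 active means inhibition above a per-plate cutoff, the mean inhibition of test compounds on that plate plus 3 SD, cut at about 49% in these data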;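 further: 0% = DMSO plus EC80 beta-PEA response and 100% = DMSO alone without agonist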
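Test system – hTAAR1-expressing CHO RD-HGA16 cells, Gα16-coupled · Also added – β-PEA at EC80 concentration, post-compound challenge · Compound – 3 µM, single point · Incubation – dye loading 75 min at 37 °C, then 30 min room temperature · Measured by – Fluo-8 intracellular calcium dye fluorescence, real-time kinetic reads · Benchmarks – vehicle and agonist controls · Replicates – singlicate, one well per test compound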
GPR7 antagonist = antagonists of human GPR7 (neuropeptides B/W receptor 1); inhibition, % at 4.4 µM; GPR7-expressing cells, fluorescence antagonist assay; AID 1861; P48145; 290,000 tested, 1.1% active; in the data active means inhibition above about 16%, passing the limit was not always enough;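 further: cells stimulated with the agonist NPW; 0% = agonist with vehicle and 100% = vehicle without agonist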
Target sequence (P48145 whole entry, looked up): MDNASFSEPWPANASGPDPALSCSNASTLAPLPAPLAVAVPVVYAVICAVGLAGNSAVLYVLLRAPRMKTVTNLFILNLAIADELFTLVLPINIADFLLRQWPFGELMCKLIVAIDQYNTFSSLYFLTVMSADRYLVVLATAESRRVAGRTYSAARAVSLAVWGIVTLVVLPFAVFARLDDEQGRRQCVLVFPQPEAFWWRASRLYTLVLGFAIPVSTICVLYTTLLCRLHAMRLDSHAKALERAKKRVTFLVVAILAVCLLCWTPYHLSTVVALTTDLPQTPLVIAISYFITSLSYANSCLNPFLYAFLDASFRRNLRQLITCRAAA
CHO parental Ca = counter-screen: ATP calcium response change in parental CHO cells | inhibition, % at 5.6 µM | parental CHO-K1, ATP-induced calcium, Fluo-8 fluorescence | AID 463079 | 330,000 tested, 0.63% active;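 active means inhibition above that plate's mean sample inhibition plus 3 SD, cut at about 26% in these data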;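 further: 0% = ATP-challenged DMSO wells and 100% = DMSO wells without ATP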
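Material – parental CHO cells · Reagent – ATP stimulus · Compound – single nominal dose of 5.6 µM per compound · Detection – Fluo-8 fluorescence · Read-out basis – percent inhibition of calcium signal · Controls – ATP-challenged DMSO wells low, unchallenged DMSO wells high · Repeats – no replicates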
OX1R antag-1 = blocks the human orexin 1 receptor; O43613; OX1R-expressing cells, FRET antagonist read-out; inhibition, % at 6.6 µM; 330,000 tested, 1.8% active; in the data active means inhibition mostly above about 38%, no sharp cut-off; inactive means mostly below about 40%;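 further: 0% = agonist challenge alone and 100% = reference antagonist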
OX1R antag-2 = antagonists of human orexin 1 receptor | 330,000 tested, 0.43% active | inhibition, % at 5 µM | O43613 | CHO/OX1R cells, Fluo-8 calcium fluorescence, orexin A;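 active means inhibition above its plate's threshold, mean inhibition of all tested compounds on the plate plus 3 SD, cut at about 37% in these data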;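 further: 0% = orexin A challenge wells and 100% = SB-334867-A antagonist wells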
nonsel antag count = counter-screen for TAAR1 antagonists: nonselective antagonists | inhibition, % at 3 µM | shares compounds with TAAR1 antag | 2,400 tested, 77% active | counterscreen cell line, calcium fluorescence, antagonist mode; in the data active means inhibition above about 22%;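 further: CHO-Ga16 host cells stimulated with ATP at an EC80 level; 0% = agonist EC80 plus vehicle and 100% = vehicle without agonist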
TAAR1 ant conf = confirmation of human TAAR1 antagonists. shares compounds with TAAR1 antag. TAAR1-expressing cells, fluorescence antagonist read-out. inhibition, % at 3 µM. 2,400 tested, 40% active. AID 651785; in the data active means inhibition above about 49%;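 further: CHO-Ga16 host cells challenged with agonist PEA near its EC80; 0% = agonist at EC80 plus vehicle and 100% = vehicle with no agonist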
Ga16 nonsel ag = counter-screen for TAAR1 antagonists: nonselective Ga16 agonists; shares compounds with TAAR1 antag; Ga16-expressing cells, calcium fluorescence, agonist counterscreen; activation, % at 3 µM; 2,400 tested, 18% active; in the data active means activation above about 12%;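 further: 0% = vehicle wells and 100% = saturating stimulus response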
TAAR1 ag counter = TAAR1 agonism, antagonist counter-screen; shares compounds with TAAR1 antag; hTAAR1 cell line, fluorescence activation, agonist mode; activation, % at 3 µM; 2,400 tested, 2% active; AID 651955; in the data active means activation above about 37%;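 further: CHO cells stably expressing TAAR1 with calcium dye readout; 0% = DMSO vehicle and 100% = full agonist response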
* marks the source's active call; other numbers are inactive results. This is a sample that favours compounds with a hit; in the whole collection about 4.5% have one here.

For Cc1ccccc1Cn1nc(C)c(NC(=O)c2sc3ccccc3c2Cl)c1C the results were TAAR1 agonist 9, TAAR1 antag 55*, GPR7 antagonist -13, CHO parental Ca -26, OX1R antag-1 24, OX1R antag-2 -15, nonsel antag count 26*, TAAR1 ant conf 41, Ga16 nonsel ag 5 and TAAR1 ag counter 4.
Screening CCN(Cc1ccccc1)c1ccc(/C=N/NC(=S)NC(C)C)cc1 returned TAAR1 agonist 2, TAAR1 antag 50*, GPR7 antagonist -6, CHO parental Ca -32, OX1R antag-1 13, OX1R antag-2 -42, nonsel antag count 3, TAAR1 ant conf 11, Ga16 nonsel ag 3 and TAAR1 ag counter 9.
N#C/C(=C\c1cc2ccccc2nc1N1CCOCC1)C(=O)Nc1ccc(N2CCOCC2)cc1 was read as TAAR1 agonist 13, TAAR1 antag 59*, GPR7 antagonist -13, CHO parental Ca -6, OX1R antag-1 22, OX1R antag-2 -27, nonsel antag count 30*, TAAR1 ant conf 46, Ga16 nonsel ag 9 and TAAR1 ag counter 6.
For Cc1csc2nc(CSc3nc4ccccc4o3)c(Br)n12 the results were TAAR1 agonist 20, TAAR1 antag 61*, GPR7 antagonist 5, CHO parental Ca -19, OX1R antag-1 62, OX1R antag-2 6, nonsel antag count 15, TAAR1 ant conf 19, Ga16 nonsel ag 5 and TAAR1 ag counter 9.
COC(=O)C1=C(C)N(C)C(=NCc2cccc(C(F)(F)F)c2)NC1c1cccc(Cl)c1 (stereo not drawn) was read as TAAR1 agonist 19 and TAAR1 antag 24.
`COc1cccc(CN2CCN(Cc3nc(C(C)C)cs3)CC2CCO)c1` (stereo not drawn) gave TAAR1 agonist 5, TAAR1 antag -13, GPR7 antagonist -6, CHO parental Ca -18, OX1R antag-1 17 and OX1R antag-2 -24.
COc1ccccc1N1CCN(Cc2ccc(-c3ccccc3[N+](=O)[O-])o2)CC1 was read as TAAR1 agonist 12, TAAR1 antag 88*, GPR7 antagonist -7, CHO parental Ca -35, OX1R antag-1 21, OX1R antag-2 -29, nonsel antag count 28*, TAAR1 ant conf 55*, Ga16 nonsel ag 8 and TAAR1 ag counter 4.
Screening Cc1cccc(O)c1C returned TAAR1 agonist 1, TAAR1 antag 14, CHO parental Ca -3, OX1R antag-1 11 and OX1R antag-2 -21.
`COc1ccc(CCNC(=O)C(=O)NCC2CCCN2S(=O)(=O)c2ccc(OC)cc2)cc1` (stereo not drawn) gave TAAR1 agonist 18, TAAR1 antag 74*, CHO parental Ca 5, OX1R antag-1 33, OX1R antag-2 -14, nonsel antag count 29*, TAAR1 ant conf 57*, Ga16 nonsel ag 14* and TAAR1 ag counter 19.
For CCOC(=O)C1(C)CCCN1C(=O)c1ccc(Cl)nc1 (stereo not drawn) the results were TAAR1 agonist 8 and TAAR1 antag -15.
Screening Cc1ccc2nc(-c3ccc(F)cc3)c(Cc3ccccc3C(F)(F)F)n2c1 returned TAAR1 agonist 3 and TAAR1 antag -16.
`O=C(NC(=S)Nc1ccc(N2CCOCC2)cc1)c1cncc(Br)c1` gave TAAR1 agonist 4, TAAR1 antag -14, GPR7 antagonist -12, CHO parental Ca -14, OX1R antag-1 18 and OX1R antag-2 -24.
CN(CC(=O)Nc1ccc(F)cc1)C(=O)CSc1nc2ncc(Cl)cc2[nH]1 was read as TAAR1 agonist 3, TAAR1 antag -23, GPR7 antagonist -5, CHO parental Ca -17, OX1R antag-1 17 and OX1R antag-2 -8.
Screening CCN(CC(=O)Nc1c(F)cccc1F)C(=O)c1cccc(S(=O)(=O)NCc2ccccc2)c1 returned TAAR1 agonist -1, TAAR1 antag -17, CHO parental Ca -19, OX1R antag-1 11 and OX1R antag-2 -25.
Cn1cc(C=CC(=O)O)c2nccnc21 was read as TAAR1 agonist 1 and TAAR1 antag -23.
COc1ccc(-c2cc(C)no2)cc1S(=O)(=O)N1CCN(c2cccc(C)c2)C(C)C1 (stereo not drawn) was read as TAAR1 agonist -2, TAAR1 antag 9, GPR7 antagonist 2, CHO parental Ca 6, OX1R antag-1 20 and OX1R antag-2 -18.
`Cc1[nH]nc2c1C(c1ccc3c(c1)OCO3)N(Cc1ccccc1)C2=O` (stereo not drawn) gave TAAR1 agonist -2 and TAAR1 antag 3.
Cc1c(Cl)cnc(NC(=O)COC(=O)Cc2coc3ccc4ccccc4c23)c1Cl was read as TAAR1 agonist -1, TAAR1 antag -11, GPR7 antagonist 9, CHO parental Ca -15, OX1R antag-1 19 and OX1R antag-2 -10.
CC1Nc2ncnc(N3CCN(c4ccccc4)CC3)c2N(Cc2ccc(Cl)cc2)C1=O (stereo not drawn) was read as TAAR1 agonist 26, TAAR1 antag 53*, CHO parental Ca -9, OX1R antag-1 13, OX1R antag-2 -21, nonsel antag count 22*, TAAR1 ant conf 38, Ga16 nonsel ag 7 and TAAR1 ag counter 8.
Screening CC(O)(c1ccccc1)C(c1ccccc1)C1CCCCN1 (stereo not drawn) returned TAAR1 agonist -3, TAAR1 antag -9, GPR7 antagonist -8, CHO parental Ca -13, OX1R antag-1 18 and OX1R antag-2 -14.
Screening O=C(CSc1nnc2c(n1)[nH]c1ccccc12)Nc1cccc(S(=O)(=O)N2CCOCC2)c1 returned TAAR1 agonist 12, TAAR1 antag 70*, GPR7 antagonist -7, CHO parental Ca 1, OX1R antag-1 10, OX1R antag-2 -10, nonsel antag count 43*, TAAR1 ant conf 52*, Ga16 nonsel ag 9 and TAAR1 ag counter 10.
COc1ccc(-c2nc3ccc(Cl)cn3c2NC2CCCCC2)cc1SC1CCCCC1 was read as TAAR1 agonist 3, TAAR1 antag -25, CHO parental Ca -32, OX1R antag-1 5 and OX1R antag-2 -29.
